The results in this text go back to ChEMBL document CHEMBL1152313, “Cytotoxic and HIF-1alpha inhibitory compounds from Crossosoma bigelovii” (J Nat Prod, 2009).

In data set [1] the target is T1, Hypoxia inducible factors; HIF-1-alpha, HIF-2-alpha (Homo sapiens, UniProt Q16665+Q99814). Description: Inhibition of HIF1 activation in human U251 cells stably transfected in pGL2-TK-HRE plasmid under hypoxic condition after 16 to 24 hrs by luciferase reporter gene assay. Conditions: u-251. Type of data set: cell-based. Background: A reporter such as luciferase makes a cellular process visible.

For data set [2], the system named is U-251. Description: Growth inhibition of human U251 cells stably transfected with pGL2-TK-HRE plasmid after 24 hrs. The note with it: u-251, 24 h. Type of data set: cell-based.
Data set [3] deals with U-251. Description: Growth inhibition of human U251 cells stably transfected with pGL3 plasmid after 24 hrs. Type of data set: cell-based. Conditions: u-251, 24 h.
The subject of the next data set is A549. Nature of the data set: Cytotoxicity against human A549 cells by MTT assay. The format is functional.
For a further data set, the system named is MCF7. Description: Cytotoxicity against human MCF7 cells by MTT assay. The format is functional. A digest of the protocol:
(§1)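 Cells were grown in MEM with 10% fetal calf serum, 0.1 g L⁻¹ penicillin G and 0.1 g L⁻¹ streptomycin sulfate. They were seeded into 96-well plates one day before dosing and incubated overnight at 37 °C. Compounds were dissolved in DMSO, diluted in medium to several concentrations and left on the cells for six days. Survival was read colorimetrically by MTT at 547 nm, with adriamycin as reference.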
A general note: Tetrazolium dyes change colour on reduction, which living cells bring about.

A further data set concerns HT-29. Nature of the data set: Cytotoxicity against human HT-29 cells by MTT assay. Type of data set: functional. The essentials: as §1
The subject of data set [4] is U-251. Nature of the data set: Reduction in VEGF mRNA expression in wild type human U251 cells under hypoxic condition after 8 hrs. The format is functional, cell-based. A digest of the protocol: (§2)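 Wild-type U251 cells treated 8 or 16 h under hypoxia (1% O₂, 37 °C). Total RNA isolated; 500 ng reverse-transcribed (10 min 25 °C, 30 min 48 °C, 5 min 95 °C). VEGF or CA9 transcript quantified by real-time PCR on 5 ng cDNA in triplicate (2 min 50 °C, 10 min 95 °C, then 40 cycles of 15 s 95 °C and 1 min 60 °C).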

The target of data set [5] is T1, Hypoxia inducible factors; HIF-1-alpha, HIF-2-alpha. Nature of the data set: Inhibition of HIF1 activation in human U251 cells stably transfected in pGL2-TK-HRE plasmid under hypoxic condition assessed as reduction of luciferase expression at 0.062 uM after 16 to 24 hrs by luciferase reporter gene assay. Type of data set: cell-based. Details: scale not given: the % may be the effect or the level left. The note with it: U-251.

The target is the same in data set [6]. Description: Inhibition of HIF1 activation in human U251 cells stably transfected in pGL3 plasmid under hypoxic condition assessed as reduction of luciferase expression at 0.062 uM after 16 to 24 hrs by luciferase reporter gene assay. The format is cell-based. Details: scale not given: the % may be the effect or the level left. The note with it: U-251.
Data set [7] shares this target. Description: Inhibition of HIF1 activation in human U251 cells transiently transfected in pGL2-TK-HRE plasmid under hypoxic condition at 0.1 to 0.005 uM after 16 hrs by luciferase reporter gene assay. The format is cell-based. Conditions: U-251. The essentials:
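Wild-type U251 cells transiently transfected with pGL2-TK-HRE using Effectene for 16 h. Medium then changed and compound added for 16 h under hypoxia (1% O₂, 5% CO₂, 37 °C) or normoxia (21% O₂). Luciferase read with Steady Glo reagent.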

Data set [8] relates to U-251. Nature of the data set: Inhibition of HIF1alpha protein expression in wild type human U251 cells under hypoxic condition at 0.025 uM treated 8 hrs before hypoxia induction. Type of data set: functional, cell-based.
The test system of data set [9] is U-251. Nature of the data set: Inhibition of HIF1alpha protein expression in wild type human U251 cells under hypoxic condition at 0.025 uM treated 16 hrs before hypoxia induction. The format is functional, cell-based.
Data set [10] has as its system U-251. Nature of the data set: Reduction in VEGF mRNA expression in wild type human U251 cells under hypoxic condition after 16 hrs. Type of data set: functional, cell-based. A digest of the protocol: as §2
In data set [11] the test system is U-251. Description: Reduction in carbonic anhydrase 9 mRNA expression in wild type human U251 cells under hypoxic condition at 0.1 uM after 8 hrs. Type of data set: functional, cell-based. The essentials:
as §2

Data set [12] has as its system U-251. Description: Reduction in carbonic anhydrase 9 mRNA expression in wild type human U251 cells under hypoxic condition at 0.1 uM after 16 hrs. Type of data set: functional, cell-based. The essentials: as §2

Calls of active or inactive are those of the source. The calls are words filed in the database; no cut-off is given here.

With `CO[C@H]1C[C@H](O[C@H]2CC[C@]3(C=O)[C@H]4CC[C@]5(C)[C@@H](C6=CC(=O)OC6)CC[C@]5(O)[C@@H]4CC[C@]3(O)C2)O[C@H](C)[C@H]1O[C@@H]1O[C@H](CO[C@@H]2O[C@H](CO)[C@@H](O)[C@H](O)[C@H]2O)[C@@H](O)[C@H](O)[C@H]1O`, the EC50 in data set [1] was determined as 40 nM. The Activity entry in the data set on U-251 [2] and with U-251 [3] was “Non-toxic” in each case.

For the molecule `CO[C@H]1C[C@H](O[C@H]2CC[C@]3(C=O)[C@H]4CC[C@]5(C)[C@@H](C6=CC(=O)OC6)CC[C@]5(O)[C@@H]4CC[C@]3(O)C2)O[C@H](C)[C@H]1O[C@@H]1O[C@H](CO)[C@@H](O)[C@H](O)[C@H]1O`, the Activity entry in the data set with U-251 [2] and in the data set on U-251 [3] was “Non-toxic” each time.

`CO[C@H]1[C@H](O[C@H]2CC[C@]3(C=O)[C@H]4CC[C@]5(C)[C@@H](C6=CC(=O)OC6)CC[C@]5(O)[C@@H]4CC[C@]3(O)C2)O[C@H](C)C[C@H]1O[C@@H]1O[C@H](CO)[C@@H](O)[C@H](O)[C@H]1O`: the GI50 with A549 was 8 nM; in the data set on MCF7 it was 10 nM; with HT-29 it was 70 nM. Besides, the EC50 in [1] turned out to be 600 nM. For the same molecule, the Activity entry in the data set with U-251 [2] and in the data set with U-251 [3] was “Non-toxic” throughout.

For `Cc1cc(=O)c2c(O)cc(O[C@@H]3O[C@H](CO[C@@H]4O[C@@H](C)[C@H](O)[C@@H](O)[C@H]4O)[C@@H](O)[C@H](O)[C@H]3O)cc2o1`, the GI50 with A549 came to 400 nM; in the data set with MCF7 it was 800 nM; with HT-29 it was 6000 nM.

As for `COc1c(O[C@@H]2O[C@H](CO[C@@H]3O[C@@H](C)[C@H](O)[C@@H](O)[C@H]3O)[C@@H](O)[C@H](O)[C@H]2O)cc2oc(C)cc(=O)c2c1O`, the GI50 in the data set on A549 amounted to 400 nM; in the data set on MCF7, 800 nM; in the data set with HT-29, 6000 nM.

On to `CC[C@@]1(O)C(=O)OCc2c1cc1n(c2=O)Cc2cc3c(CN(C)C)c(O)ccc3nc2-1`, for which the result in the data set on U-251 [4] was inactive.

In turn, `C[C@@H]1O[C@@H](O[C@H]2CC[C@]3(C=O)[C@H]4CC[C@]5(C)[C@@H](C6=CC(=O)OC6)CC[C@]5(O)[C@@H]4CC[C@]3(O)C2)[C@H](O)[C@H](O)[C@H]1O` [CONVALLATOXIN] displayed an EC50 in data set [1] of 20 nM. Besides, the Activity entry in the data set on U-251 [2] is “Non-toxic”; in the data set with U-251 [3] it was “Non-toxic”; in [5], 77%; in [6], 50%. Besides, the outcome (in data set [7]; in the data set with U-251 [8]; in the data set on U-251 [9]; with U-251 [4]; in the data set with U-251 [10]; with U-251 [11]) was Active. Further, in the data set with U-251 [12], the result was Active.

Take `COc1cccc2c1C(=O)c1c(O)c3c(c(O)c1C2=O)C[C@@](O)(C(=O)CO)C[C@@H]3O[C@H]1C[C@H](N)[C@H](O)[C@H](C)O1` [DOXORUBICIN]: the GI50 with A549 was determined as 7 nM; with MCF7, 100 nM; with HT-29, 60 nM. This molecule also registered an EC50 in data set [1] of 120 nM.

For the molecule `COc1cc(O)c2c(=O)cc(C)oc2c1` [EUGENIN], the GI50 in the data set with A549 came to 14000 nM; in the data set with MCF7 it was 10000 nM; in the data set with HT-29, 25000 nM.

As to `Cc1cc(=O)c2c(O)cc(O)cc2o1` [NOREUGENIN], the GI50 in the data set with A549, in the data set on MCF7 and in the data set on HT-29 was over 50000 nM in each case.

Take `COc1c(O)cc2oc(C)cc(=O)c2c1O` [PISONIN B]: the values for the GI50 with A549, with MCF7 and in the data set with HT-29 were 225000 nM, over 450000 nM and 180000 nM, respectively.

As to `C[C@]12CC[C@H]3[C@@H](CC[C@]4(O)C[C@@H](O)CC[C@]34C=O)[C@@]1(O)CC[C@@H]2C1=CC(=O)OC1` [STROPHANTHIDIN], the Activity entry in the data set on U-251 [2] and with U-251 [3] was “Non-toxic” throughout.

By EC50 is commonly meant the midpoint of the concentration-response curve. By GI50 is commonly meant the concentration that inhibits growth by half.
